Published values pooled from the literature.
Lines come from different studies, so protocols differ.
Effect on: metabolic stability
Species: human
Matrix: liver microsomes

Cc1[nH]c(C)c(S(=O)(=O)Nc2ccc(C(F)(F)F)c(Cl)c2)c1C(=O)N(C)C
microsomal CLint: 79 µL/min/mg

CNc1ccc(C(N)=O)cn1
microsomal CLint (1 µM, pH 7.4): < 3 µL/min/mg

CONC(=O)c1cccc2c1cc(C)n2-c1nc2c(c(NCc3ccccc3)n1)CCCN2
microsomal CLint (1 µM, pH 7.4): 98.7 µL/min/mg

CC1(C)CCC(C(=O)NCc2nc(-c3ccc(C#N)cc3)cs2)CN1C(=O)COCCF (racemic)
microsomal CLint (0.5 µM): 219 µL/min/mg

CC1(C)NC(=O)N(c2ccc(F)c(F)c2)C1=O
microsomal CLint: < 7 µL/min/mg

c1ccc(Oc2ccc(Nc3c4c(nc5ccccc35)CCC4)cc2)cc1
microsomal CLint (0.5 µM): 31 µL/min/mg

Cc1ccc(N(C)c2ccc(NC(=O)CN(C)c3ccccc3N3CCCC3=O)cn2)cc1
microsomal CLint: 216 µL/min/mg

CC1(C)NC(=O)N(c2ccc(F)c(OC(F)(F)F)c2)C1=O
microsomal CLint: < 7 µL/min/mg

O=c1c2ccc(Oc3cccc(OC(F)(F)F)c3)cc2[nH]c2cc(Cl)cc(F)c12
microsomal CLint (1 µM, pH 7.4): 2.96 µL/min/mg

CONC(=O)N1CCC[C@H](C(=O)NCc2nc(-c3ccccc3)cs2)C1
microsomal CLint (0.5 µM): 7.3 µL/min/mg

Cc1ccc(N(C)c2ccc(NC(=O)CN(C)c3cccnc3N3CCCC3=O)cc2)cc1
microsomal CLint: 222 µL/min/mg

O=c1c2ccc(OCc3cccc(C(F)(F)F)c3)cc2[nH]c2ccc(Cl)c(F)c12
microsomal CLint (1 µM, pH 7.4): 2.73 µL/min/mg

CCONC(=O)N1CCC[C@H](C(=O)N[C@H](C)c2nc(-c3ccc(C#N)cc3)cs2)C1
microsomal CLint (0.5 µM): 17 µL/min/mg

O=C(O)Cc1ccccc1Nc1c(Cl)cccc1Cl
microsomal CLint (2 µM, pH 7.4): 201 µL/min/mg

CCOCC(=O)N1CCC[C@H](C(=O)NCc2nc(-c3ccc(-n4cccn4)cc3)cs2)C1
microsomal CLint (0.5 µM): 64 µL/min/mg

O=c1c2c([nH]c3ccc(Oc4ccc(OC(F)(F)F)cc4)cc13)CCCC2
microsomal CLint (1 µM, pH 7.4): 55.3 µL/min/mg

CCN(c1ccc(C)cc1)c1ccc(NC(=O)CN(C)c2ccccc2N2CCCC2=O)cn1
microsomal CLint: 408 µL/min/mg

O=c1c2ccc(Oc3ccccc3OC(F)(F)F)cc2[nH]c2cc(Cl)cc(F)c12
microsomal CLint (1 µM, pH 7.4): 20.3 µL/min/mg

Cc1ccc(N(c2ccc(NC(=O)CN(C)c3ccccc3N3CCCC3=O)cc2)C(C)C)cc1
microsomal CLint: 319 µL/min/mg

O=C(NCc1nc(-c2ccccc2)cs1)[C@H]1CCCN(C(=O)[C@H]2CCCO2)C1
microsomal CLint (0.5 µM): 35 µL/min/mg

CCCCCCOc1ccc2c(=O)c3c([nH]c2c1)CCCC3
microsomal CLint (1 µM, pH 7.4): 92.2 µL/min/mg

CN1CCN(c2ccc(-c3ccc4nncc(Nc5ccc(OC(F)(F)F)cc5)c4c3)cc2)CC1
microsomal CLint: 30 µL/min/mg

N#Cc1ccc(-c2csc(CNC(=O)[C@H]3CCCN(C(=O)N4CCCO4)C3)n2)cc1
microsomal CLint (0.5 µM): 112 µL/min/mg

Cc1ccc(Oc2ccc(NC(=O)CNc3ccccc3N3CCCC3=O)cc2)cc1
microsomal CLint: 102 µL/min/mg

Cc1ccc(Nc2cnnc3ccc(-c4ccc(N5CCCN(C)CC5)cc4)cc23)cn1
microsomal CLint: 75 µL/min/mg

CCN(CC)CCNC(=O)c1c(C)[nH]c(/C=C2\C(=O)Nc3ccc(F)cc32)c1C
microsomal CLint (1 µM, pH 7.4): 25.6 µL/min/mg

CC1(C)NC(=O)N(c2ccc(F)c(S(C)(=O)=O)c2)C1=O
microsomal CLint: < 7 µL/min/mg

COCC(=O)N1CCC[C@H](C(=O)NCc2nc(-c3ccc(C(F)(F)F)cc3)cs2)C1
microsomal CLint (0.5 µM): 37 µL/min/mg

O=c1c2c([nH]c3cc(Oc4ccc(OC(F)(F)F)cc4)ccc13)CCCC2
microsomal CLint (1 µM, pH 7.4): 51.8 µL/min/mg

COCC(=O)N1CCC[C@H](C(=O)NCc2nc(-c3cccnc3)cs2)C1
microsomal CLint (0.5 µM): < 7 µL/min/mg

O=C1NC2(CCS(=O)(=O)CC2)C(=O)N1c1ccc(F)c(C(F)(F)F)c1
microsomal CLint: < 7 µL/min/mg

Cc1ccc(OCC(=O)N[C@@H](Cc2c[nH]c3ccccc23)C(=O)OC(C)C)cc1
microsomal CLint (20 mM): 14.6 µL/min/mg

COc1ccc(Oc2ccc3c(=O)c4c(F)cc(Cl)cc4[nH]c3c2)cc1
microsomal CLint (1 µM, pH 7.4): 12.3 µL/min/mg

CC1(C)NC(=O)N(c2cc(C(F)(F)F)c(F)cc2C#N)C1=O
microsomal CLint: < 7 µL/min/mg

O=c1c2ccc(OCc3cccc(OC(F)(F)F)c3)cc2[nH]c2cc(F)cc(Cl)c12
microsomal CLint (1 µM, pH 7.4): 22.5 µL/min/mg

CCC(F)(F)c1cc(N2C(=O)NC(C)(C)C2=O)ccc1F
microsomal CLint: < 7 µL/min/mg

CC(C)N(c1ccc(Cl)c(F)c1)c1ccc(NC(=O)CN(C)c2ccccc2N2CCCC2=O)cn1
microsomal CLint: 287 µL/min/mg

CC1(C)NC(=O)N(c2ccc(F)c(Br)c2)C1=O
microsomal CLint: < 7 µL/min/mg

Cc1ccc(Oc2ccc(NC(=O)CN(C)c3ccccc3N3CCCC3=O)cc2)cc1
microsomal CLint: 383 µL/min/mg

Cc1[nH]c(C)c(S(=O)(=O)Nc2ccc(C(F)(F)F)c(Cl)c2)c1C(=O)N1CCC(F)(F)C1
microsomal CLint: 68 µL/min/mg

CC1(C)NC(=O)N(c2ccc(F)c(CC(F)(F)F)c2)C1=O
microsomal CLint: < 7 µL/min/mg

C#C[C@]1(OC(C)=O)CC[C@H]2[C@@H]3CCC4=CC(=NO)CC[C@@H]4[C@H]3CC[C@@]21CC (mixture of isomers)
microsomal CLint: 70.1 µL/min/mg
